≈ marks a conversion by molar mass, not a printed value. Calls of active or inactive are those of the source. The rule behind the calls is not given here.
Experiments:
Type in all cases: functional
[1] = tested on: Staphylococcus aureus; experiment: Antibacterial activity against Staphylococcus aureus NBRC 100910 after overnight incubation by microdilution method
Method in brief: (§1)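 Broth microdilution MIC, modified Eloff method. Compounds were dissolved in DMSO (under 5%) and tested in duplicate. Two-fold serial dilution followed by overnight incubation at 37 °C. MIC is the lowest concentration inhibiting growth.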

[2] = tested on: Bacillus subtilis; experiment: Antibacterial activity against Bacillus subtilis NBRC 13719 after overnight incubation by microdilution method; method in brief: as §1
[3] = tested on: Klebsiella pneumoniae; experiment: Antibacterial activity against Klebsiella pneumoniae NBRC 14940 after overnight incubation by microdilution method; method in brief: as §1
[4] = tested on: Escherichia coli; experiment: Antibacterial activity against Escherichia coli NBRC 102203 after overnight incubation by microdilution method; method in brief: as §1
[5] = Staphylococcus aureus, NBRC 100910, read-out: MIC
[6] = Bacillus subtilis, NBRC 13719, read-out: MIC

Row | MIC [1, 5] [µM] | MIC [2, 6] [µM] | MIC [1] [µM] | MIC [2] [µM] | Compound | Activity [3] | Activity [4]
1 |  | 12.5 (≈ 6.26 µg/mL) |  |  | COc1cc(OC)c(C(c2ccccc2)c2c(O)cc(O)c3c(=O)c4ccc(O)cc4oc23)cc1OC (racemic) [listing 1 of 2 here] |  | 
2 | > 100 | > 100 |  |  | COc1cc(OC)c2c(=O)c3c(O)cc(O)c(C(c4ccccc4)c4cc(OC)c(OC)cc4OC)c3oc2c1 (racemic) | inactive | inactive
3 | 10 (≈ 5.01 µg/mL) |  |  |  | COc1cc(OC)c(C(c2ccccc2)c2c(O)cc(O)c3c(=O)c4ccc(O)cc4oc23)cc1OC (stereo in doubt; (-)-2) [listing 1 of 2 here] |  | 
4 | 12.5 (≈ 6.46 µg/mL) | 100 (≈ 51.7 µg/mL) |  |  | COc1cc(OC)c(C(c2ccccc2)c2c(O)cc(O)c3c(=O)c4c(O)cc(O)cc4oc23)cc1OC (single isomer, unassigned; (-)) [listing 2 of 2 here] |  | 
5 |  | > 100 | 25 (≈ 12.1 µg/mL) |  | COc1cc(OC)c(C(c2ccccc2)c2c(O)cc(O)c3c(=O)c4ccccc4oc23)cc1OC (racemic) [listing 2 of 2 here] |  | 
6 |  |  |  | 10 (≈ 5.01 µg/mL) | COc1cc(OC)c(C(c2ccccc2)c2c(O)cc(O)c3c(=O)c4ccc(O)cc4oc23)cc1OC (stereo in doubt; (+)-2) [listing 2 of 2 here] |  | 
7 |  |  | 10 (≈ 4.85 µg/mL) |  | COc1cc(OC)c(C(c2ccccc2)c2c(O)cc(O)c3c(=O)c4ccccc4oc23)cc1OC (single isomer, unassigned; (+)) [listing 2 of 2 here] |  | 
8 |  |  | 10 (≈ 5.17 µg/mL) | 50 (≈ 25.8 µg/mL) | COc1cc(OC)c(C(c2ccccc2)c2c(O)cc(O)c3c(=O)c4c(O)cc(O)cc4oc23)cc1OC (single isomer, unassigned; (+)) [listing 2 of 2 here] |  | 
9 |  |  | 50 (≈ 24.2 µg/mL) |  | COc1cc(OC)c(C(c2ccccc2)c2c(O)cc(O)c3c(=O)c4ccccc4oc23)cc1OC (single isomer, unassigned; (-)) [listing 2 of 2 here] |  | 

The remaining lines, values behind:

Row | Compound | MIC [1, 5] [µM] | MIC [2, 6] [µM] | MIC [1] [µM] | MIC [2] [µM] | Activity [3] | Activity [4]
10 | COc1cc(OC)c(C(O)c2ccccc2)cc1OC (stereo not drawn) | > 100 | > 100 |  |  | inactive | inactive
11 | COc1cc(OC)c(C(c2ccccc2)c2c(O)cc(O)c3c(=O)c4c(O)cc(O)cc4oc23)cc1OC (racemic) |  |  |  |  | inactive | inactive
12 | O=c1c2ccccc2oc2cc(O)cc(O)c12 | 100 (≈ 22.8 µg/mL) | > 100 |  |  | inactive | inactive
13 | O=c1c2c(O)cc(O)cc2oc2cc(O)cc(O)c12 | 50 (≈ 13 µg/mL) | > 100 |  |  | inactive | inactive
14 | COc1cc(OC)c(C(=O)c2ccccc2)cc1OC | > 100 | > 100 |  |  | inactive | inactive
15 | COc1cc(OC)c(C(c2ccccc2)c2c(O)cc(O)c3c(=O)c4c(O)cc(O)cc4oc23)cc1OC (single isomer, unassigned; (-)) [listing 1 of 2 here] |  |  |  |  | inactive | inactive
16 | COc1cc(OC)c(C(c2ccccc2)c2c(O)cc(O)c3c(=O)c4ccc(O)cc4oc23)cc1OC (racemic) [listing 2 of 2 here] |  |  |  |  | inactive | inactive
17 | CC1(C)S[C@@H]2[C@H](NC(=O)[C@H](N)c3ccccc3)C(=O)N2[C@H]1C(=O)O [AMPICILLIN] | 1.25 (≈ 0.437 µg/mL) | 1.25 (≈ 0.437 µg/mL) |  |  |  | 
18 | COc1cc(OC)c(C(c2ccccc2)c2c(O)cc(O)c3c(=O)c4ccc(O)cc4oc23)cc1OC (stereo in doubt; (+)-2) [listing 1 of 2 here] |  |  |  |  | inactive | inactive
19 | Oc1ccc(O)c(O)c1 | > 100 | > 100 |  |  | inactive | inactive
20 | COc1cc(OC)c(C(c2ccccc2)c2c(O)cc(O)c3c(=O)c4ccccc4oc23)cc1OC (racemic) [listing 1 of 2 here] |  |  |  |  | inactive | inactive
21 | COc1cc(OC)c(C(c2ccccc2)c2c(O)cc(O)c3c(=O)c4ccccc4oc23)cc1OC (single isomer, unassigned; (+)) [listing 1 of 2 here] |  |  |  |  | inactive | inactive
22 | COc1cc(OC)c(C(c2ccccc2)c2c(O)cc(O)c3c(=O)c4c(O)cc(O)cc4oc23)cc1OC (single isomer, unassigned; (+)) [listing 1 of 2 here] |  |  |  |  | inactive | inactive
23 | NC[C@H]1O[C@H](O[C@H]2[C@H](O)[C@@H](O[C@H]3O[C@H](CO)[C@@H](O)[C@H](N)[C@H]3O)[C@H](N)C[C@@H]2N)[C@H](N)[C@@H](O)[C@@H]1O [BEKANAMYCIN] | 1.25 (≈ 0.604 µg/mL) | 1.25 (≈ 0.604 µg/mL) |  |  |  | 
24 | COc1cc(OC)c(C(c2ccccc2)c2c(O)cc(O)c3c(=O)c4ccccc4oc23)cc1OC (single isomer, unassigned; (-)) [listing 1 of 2 here] |  |  |  |  | inactive | inactive
25 | COc1cc(OC)c2c(=O)c3c(O)cc(O)cc3oc2c1 | > 100 | > 100 |  |  | inactive | inactive
26 | O=c1c2ccc(O)cc2oc2cc(O)cc(O)c12 | 100 (≈ 24.4 µg/mL) | > 100 |  |  | inactive | inactive
27 | COc1cc(O)c2c(=O)c3c(OC)cc(OC)cc3oc2c1 | > 100 | > 100 |  |  | inactive | inactive
28 | COc1cc(OC)c2c(=O)c3c(O)cc(OC)c(C(c4ccccc4)c4cc(OC)c(OC)cc4OC)c3oc2c1 (racemic) | > 100 | > 100 |  |  | inactive | inactive
29 | COc1cc(OC)c(C(c2ccccc2)c2c(O)cc(O)c3c(=O)c4ccc(O)cc4oc23)cc1OC (stereo in doubt; (-)-2) [listing 2 of 2 here] |  |  |  |  | inactive | inactive

Reference: ChEMBL document CHEMBL4028828, “Syntheses of benzophenone-xanthone hybrid polyketides and their antibacterial activities” (2017)
